Assay results reported in ChEMBL document CHEMBL4406834, “Phenylthiazoles with nitrogenous side chain: An approach to overcome molecular obesity” (Eur J Med Chem, 2019).
Values after ≈ are worked out from the molar mass of the structure shown.

Legend:
Escherichia coli [1] = assay: Antibacterial activity against TolC-deficient Escherichia coli JW55031; type: functional
Staphylococcus aureus [2] = assay: Antibiofilm activity against methicillin resistant Staphylococcus aureus NRS384 USA300 assessed as disruption of preformed biofilm at 4 x MIC incubated for 24 hrs by crystal violet staining based spectrophotometric analysis relative to control; type: functional
Procedure, shortened: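 MRSA USA300 overnight culture diluted 1:100 in tryptic soy broth + 1% glucose. Biofilm formed for 24 h at 37 °C. Planktonic cells removed, then compounds added at 256 to 2 µg/mL in TSB for 24 h at 37 °C. Wells washed with PBS, stained with 0.1% crystal violet for 30 min, destained with ethanol, read at OD595. Percent eradication relative to DMSO; unpaired t test.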

Acinetobacter baumannii = assay: Bactericidal activity against Acinetobacter baumannii ATCC 19606; type: functional; conditions: ATCC 19606 = CIP 70.34 = JCM 6841
Staphylococcus aureus [3] = assay: Antibacterial activity against Staphylococcus aureus ATCC BAA42 after 18 to 20 hrs by CLSI-based broth microdilution assay; type: functional
Procedure, shortened: (§1)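 Broth microdilution per CLSI. Strains grown aerobically overnight on tryptone soy agar at 37 °C, adjusted to 0.5 McFarland, then diluted in cation-adjusted Mueller-Hinton broth to about 5 × 10^5 CFU/mL. Compounds (10 mg/mL DMSO stocks) serially diluted. Incubated aerobically at 37 °C for 18-20 h. MIC is the lowest concentration with no visible growth.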

Staphylococcus aureus [4] = assay: Bactericidal activity against methicilline-resistant Staphylococcus aureus NRS384 USA300 incubated for 18 to 20 hrs followed by replating on tryptic soy agar plate and further incubated for 18 to 24 hrs by CLSI-based broth microdilution assay; type: functional
Procedure, shortened: (§2)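 MBC: after the broth microdilution MIC (CAMHB, ~5 × 10^5 CFU/mL, 37 °C, 18-20 h), 4 µL from wells without growth plated onto tryptic soy agar. Plates incubated 37 °C for 18-20 h. MBC is the lowest concentration giving 99.9% reduction in growth.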

Listeria monocytogenes = assay: Bactericidal activity against Listeria monocytogenes ATCC 19111 incubated for 18 to 20 hrs followed by replating on tryptic soy agar plate and further incubated for 18 to 24 hrs by CLSI-based broth microdilution assay; type: functional
Staphylococcus aureus [5] = assay: Antibacterial activity against methicilline-resistant Staphylococcus aureus NRS384 USA300 after 18 to 20 hrs by CLSI-based broth microdilution assay; type: functional; procedure, shortened: as §1
Staphylococcus aureus [6] = assay: Bactericidal activity against vancomycin-resistant Staphylococcus aureus 10 incubated for 18 to 20 hrs followed by replating on tryptic soy agar plate and further incubated for 18 to 24 hrs by CLSI-based broth microdilution assay; type: functional; procedure, shortened: as §2
Staphylococcus aureus [7] = assay: Antibacterial activity against methicilline-sensitive Staphylococcus aureus NRS-107 after 18 to 20 hrs by CLSI-based broth microdilution assay; type: functional; procedure, shortened: as §1
HaCaT [8] = assay: Cytotoxicity against human HaCaT cells up to 32 ug/ml after 2 hrs by MTS assay; type: cell-based
Staphylococcus aureus [9] = assay: Antibacterial activity against methicilline-resistant Staphylococcus aureus NRS-119 after 18 to 20 hrs by CLSI-based broth microdilution assay; type: functional; procedure, shortened: as §1
Escherichia coli [10] = assay: Bactericidal activity against Escherichia coli ATCC 25922; type: functional
Caco-2 [11] = assay: Cytotoxicity against human Caco2 cells up to 32 ug/ml after 2 hrs by MTS assay; type: cell-based; conditions: caco-2, 2 h
Escherichia coli [12] = assay: Antibacterial activity against Escherichia coli BW25113; type: functional
Klebsiella pneumoniae = assay: Antibacterial activity against Klebsiella pneumoniae BAA-1706; type: functional
Staphylococcus aureus [13] = assay: Bactericidal activity against methicilline-resistant Staphylococcus aureus NRS123 USA400 incubated for 18 to 20 hrs followed by replating on tryptic soy agar plate and further incubated for 18 to 24 hrs by CLSI-based broth microdilution assay; type: functional; procedure, shortened: as §2
[14] = Clearance in Sprague-Dawley rat at 50 mg/kg, po administered via gavage after 12 hrs by LC-MS/MS analysis; type: ADME, organism-based; conditions: in vivo
Procedure, shortened: (§3)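 Three male naïve Sprague-Dawley rats received a single oral gavage dose of 50 mg/kg in 2% ethanol/48% PEG 400/50% water. Blood was collected into EDTA-K2 tubes over 12 h after dosing. Plasma was protein-precipitated with acetonitrile and compound concentration quantified by LC/MS/MS.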

Caco-2 [15] = assay: Cytotoxicity against human Caco2 cells up to 64 ug/ml after 2 hrs by MTS assay; type: cell-based; conditions: caco-2, 2 h
[16] = Volume of drug distribution in Sprague-Dawley rat at 50 mg/kg, po administered via gavage measured over 12 hrs by LC-MS/MS analysis; type: ADME, organism-based; conditions: in vivo; procedure, shortened: as §3
Staphylococcus aureus [17] = assay: (§4) Antibacterial activity against intracellular methicillin resistant Staphylococcus aureus USA400 infected in mouse J774 cells assessed as log10 reduction in intracellular bacterial cells at 2 times MIC concentration incubated for 24 hrs followed by re-plating on TSA plate for 18 to 22 hrs by serial dilution method; type: functional
Procedure, shortened: (§5)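 J774 murine macrophages in DMEM + 10% FBS, 37 °C, 5% CO2, infected with MRSA USA400 at MOI ~10:1 for 1 h. Washed with gentamicin 100 µg/mL to kill extracellular bacteria. […] Cells lysed with 0.1% Triton-X, serially diluted in PBS, plated on TSA for 18-22 h, CFU counted. One-way ANOVA with Dunnett's test.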

[18] = Half life in Sprague-Dawley rat at 50 mg/kg, po administered via gavage measured over 12 hrs by LC-MS/MS analysis; type: ADME, organism-based; conditions: in vivo; procedure, shortened: as §3
[19] = Cmax in Sprague-Dawley rat at 50 mg/kg, po administered via gavage measured after 90 mins by LC-MS/MS analysis; type: ADME, organism-based; design: dose 50 mg/kg, route oral; conditions: in vivo; procedure, shortened: as §3
[20] = Tmax in Sprague-Dawley rat at 50 mg/kg, po administered via gavage measured over 12 hrs by LC-MS/MS analysis; type: ADME, organism-based; conditions: in vivo; procedure, shortened: as §3
HaCaT [21] = assay: Cytotoxicity against human HaCaT cells up to 64 ug/ml after 2 hrs by MTS assay; type: cell-based
Staphylococcus aureus [22] = assay: as §4, with “as” for “as log10”, “method relative to control” for “method”; type: functional; procedure, shortened: as §5
J774 = assay: Cytotoxicity against mouse J774 cells after 24 hrs by MTS assay; type: cell-based; conditions: j774, 24 h
Procedure, shortened: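 J774 murine macrophages were incubated with compound for 24 h, then given MTS reagent for 4 h. Absorbance was read at OD490.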

| SMILES | MIC (Escherichia coli [1]) [µg/mL] | inhibition (INH) (Staphylococcus aureus [2]) [%] | MBC (Acinetobacter baumannii) [µg/mL] | MIC (Staphylococcus aureus [3]) [µg/mL] | MBC (Staphylococcus aureus [4]) [µg/mL] | MBC (Listeria monocytogenes) [µg/mL] | MIC (Staphylococcus aureus [5]) [µg/mL] | MBC (Staphylococcus aureus [6]) [µg/mL] | MIC (Staphylococcus aureus [7]) [µg/mL] | MIC (Staphylococcus aureus [9]) [µg/mL] | MBC (Escherichia coli [10]) [µg/mL] | MIC (Escherichia coli [12]) [µg/mL] | MIC (Klebsiella pneumoniae) [µg/mL] | MBC (Staphylococcus aureus [13]) [µg/mL] | other results |
| --- | --- | --- | --- | --- | --- | --- | --- | --- | --- | --- | --- | --- | --- | --- | --- |
| C/C(=N\NC(=N)N)c1sc(-c2ccc(N3CCCC(C)C3)cc2)nc1C (stereo not given) | 8 (≈ 21.6 µM) | 50 | 32 (≈ 86.4 µM) | 8 (≈ 21.6 µM) | 16 (≈ 43.2 µM) | 8 (≈ 21.6 µM) | 4 (≈ 10.8 µM) | 16 (≈ 43.2 µM) | 8 (≈ 21.6 µM) | 8 (≈ 21.6 µM) | 32 (≈ 86.4 µM) | 32 (≈ 86.4 µM) | 16 (≈ 43.2 µM) | 16 (≈ 43.2 µM) | Activity (HaCaT [8]): Non-Toxic; Activity (Caco-2 [11]): Non-Toxic |
| C/C(=N\NC(=N)N)c1sc(-c2ccc(N3CCCCC3)cc2)nc1C | 32 (≈ 89.8 µM) | 72 | 64 (≈ 180 µM) | 4 (≈ 11.2 µM) | 16 (≈ 44.9 µM) | 16 (≈ 44.9 µM) | 4 (≈ 11.2 µM) | 16 (≈ 44.9 µM) | 4 (≈ 11.2 µM) | 4 (≈ 11.2 µM) | 64 (≈ 180 µM) | 32 (≈ 89.8 µM) | 64 (≈ 180 µM) | 16 (≈ 44.9 µM) | CL/F [14]: 12.7 mL/min; Activity (Caco-2 [15]): Non-Toxic; Vd [16]: 4.42 L; Activity (Staphylococcus aureus [17]): 1.18 log10CFU/ml; half-life [18]: 4 h; Cmax [19]: 9700 to 10000 ng/mL; Tmax [20]: 1.3 h; Activity (HaCaT [21]): Non-Toxic; inhibition (INH) (Staphylococcus aureus [22]): 93.2%; Activity (J774): Non-Toxic |
